ChEMBL document CHEMBL3877328, “Identification of allosteric binding sites for PI3Kα oncogenic mutant specific inhibitor design” (Bioorg Med Chem, 2017)

How the values were obtained:
[1] = molecular target: PI3-kinase p110-alpha/p85-alpha (Homo sapiens) (UniProt P27986+P42336); assay: Inhibition of wild type PI3K p110alpha/p85alpha niSH2 (unknown origin) expressed in baculovirus infected sf9 cells assessed as reduction in PIP3 formation at 100 uM using PIP2 as substrate after 45 mins by fluorescence polarization assay relative to control
How it was run: (§1)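 Wild-type PI3Kα, either full-length or the p110α/niSH2 construct used for crystallography. Protein was co-expressed in Sf9 cells from p110α and p85α (or niSH2) viruses at MOI ratio 3:2, with J-32 in the medium, and harvested at 48 h. Fragments were added from 10% (v/v) DMSO dilutions and screened at 100 μM. Reactions held 10 μM PIP2 and 25 μM ATP, 45 min at room temperature. PIP3 formation was read by fluorescence polarization.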

[2] = molecular target: T1, Phosphatidylinositol 4,5-bisphosphate 3-kinase catalytic subunit alpha isoform (Homo sapiens, UniProt P42336); assay: Inhibition of full length PI3Kalpha (unknown origin) assessed as reduction in PIP3 formation at 100 uM using PIP2 as substrate after 45 mins by fluorescence polarization assay relative to control; how it was run: as §1
T1 sequence (P42336 whole entry, canonical isoform): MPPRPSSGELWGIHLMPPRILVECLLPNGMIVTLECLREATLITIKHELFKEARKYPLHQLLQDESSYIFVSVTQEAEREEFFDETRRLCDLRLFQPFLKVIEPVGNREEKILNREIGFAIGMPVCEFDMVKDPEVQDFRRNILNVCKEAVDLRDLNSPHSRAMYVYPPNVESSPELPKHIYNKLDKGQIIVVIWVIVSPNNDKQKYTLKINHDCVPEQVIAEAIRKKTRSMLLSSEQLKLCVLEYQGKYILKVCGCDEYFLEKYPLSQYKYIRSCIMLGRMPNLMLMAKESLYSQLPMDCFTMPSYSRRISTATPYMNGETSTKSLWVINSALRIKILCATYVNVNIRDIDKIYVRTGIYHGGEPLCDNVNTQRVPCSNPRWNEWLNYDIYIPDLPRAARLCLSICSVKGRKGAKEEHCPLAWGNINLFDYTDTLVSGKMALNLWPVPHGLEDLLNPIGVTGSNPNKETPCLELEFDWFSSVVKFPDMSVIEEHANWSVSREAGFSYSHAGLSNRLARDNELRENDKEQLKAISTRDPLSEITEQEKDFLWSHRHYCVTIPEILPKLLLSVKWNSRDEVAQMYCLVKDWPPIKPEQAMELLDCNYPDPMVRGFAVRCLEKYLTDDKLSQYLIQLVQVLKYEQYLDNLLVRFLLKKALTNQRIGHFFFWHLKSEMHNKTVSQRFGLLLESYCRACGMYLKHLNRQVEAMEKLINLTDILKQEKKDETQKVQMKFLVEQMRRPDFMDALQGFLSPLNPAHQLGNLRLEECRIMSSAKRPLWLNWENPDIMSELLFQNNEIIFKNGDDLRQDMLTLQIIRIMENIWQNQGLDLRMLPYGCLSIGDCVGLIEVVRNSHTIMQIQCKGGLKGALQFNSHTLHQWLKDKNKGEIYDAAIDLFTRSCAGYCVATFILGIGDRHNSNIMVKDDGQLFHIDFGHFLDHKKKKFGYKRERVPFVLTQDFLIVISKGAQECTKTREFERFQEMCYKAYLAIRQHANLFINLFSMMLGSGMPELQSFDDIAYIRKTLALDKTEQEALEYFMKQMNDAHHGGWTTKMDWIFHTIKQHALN

[3] = molecular target: T1, Phosphatidylinositol 4,5-bisphosphate 3-kinase catalytic subunit alpha isoform; assay: Inhibition of full length PI3Kalpha (unknown origin) assessed as reduction in PIP3 formation using PIP2 as substrate after 45 mins by fluorescence polarization assay
How it was run: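 Wild-type full-length p110α/p85α PI3Kα, baculovirus-expressed in Sf9 cells, purified. Fluorescence polarization kit detecting PIP3 formation. Reaction with 10 μM PIP2 and 25 μM ATP, 45 min at room temperature. Fragments diluted in 10% (v/v) DMSO. Single-point screen at 100 μM; IC50 from dose-response curves over increasing fragment concentrations.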

| Compound | inhibition [1] | inhibition [2] | IC50 [3] |
| --- | --- | --- | --- |
| CC1C(=O)CCCC1=O | < 25% | < 25% |  |
| O=C(O)c1ccccc1O | < 25% | < 25% |  |
| Cc1cccc(N)n1 | < 25% | < 25% |  |
| Nc1ccccc1CO | < 25% | < 25% |  |
| Cc1cc(C)nc(N)c1 | < 25% | < 25% |  |
| Cc1cc2ccccc2[nH]1 | < 25% | < 25% |  |
| Oc1ccccc1O [CATECHOL] |  | 87% | 33 µM |
| O=c1[nH]c(=O)c2nccnc2[nH]1 | < 25% | < 25% |  |
| O=c1[nH]cc(F)c(=O)[nH]1 | < 25% | < 25% |  |
| NS(=O)(=O)c1ccccc1Cl | < 25% | < 25% |  |
| Nc1ccc2[nH]c(C(F)(F)F)nc2c1 | < 25% | < 25% |  |
| Nc1ccc2c(c1)CN=N2 | < 25% | < 25% |  |
| N#Cc1cccc(N)c1 | < 25% | < 25% |  |
| Cc1c(N)cccc1N |  | 92% | 20 µM |
| Cc1ccnc(N)c1[N+](=O)[O-] | < 25% | < 25% |  |
| CC(C)(C)OC(=O)N1CCC(N)CC1 | < 25% | < 25% |  |
| OC1CCC(O)CC1 (configuration not stated) | < 25% | < 25% |  |
| COc1ccccc1C(=O)O | < 25% | < 25% |  |
| O=C(O)CCc1ccc(O)cc1 | < 25% | < 25% |  |
| Oc1cccnc1 | < 25% | < 25% |  |
| Nc1nc2ccccc2[nH]1 | < 25% | < 25% |  |
